In ChEMBL document CHEMBL3399931, “Reversible and irreversible small molecule inhibitors of monoamine oxidase B (MAO-B) investigated by biophysical techniques” (Bioorg Med Chem, 2015):
pEC50, pKi: −log10 of the molar value.

What was measured:
[1] = target: T1, Amine oxidase [flavin-containing] B (Homo sapiens, UniProt P27338); test: Inhibition of human recombinant soluble MAO-B assessed as change in melting temperature at 100 uM after 20 mins by SYPRO orange staining-based fluorescence assay
T1 sequence (P27338 whole entry): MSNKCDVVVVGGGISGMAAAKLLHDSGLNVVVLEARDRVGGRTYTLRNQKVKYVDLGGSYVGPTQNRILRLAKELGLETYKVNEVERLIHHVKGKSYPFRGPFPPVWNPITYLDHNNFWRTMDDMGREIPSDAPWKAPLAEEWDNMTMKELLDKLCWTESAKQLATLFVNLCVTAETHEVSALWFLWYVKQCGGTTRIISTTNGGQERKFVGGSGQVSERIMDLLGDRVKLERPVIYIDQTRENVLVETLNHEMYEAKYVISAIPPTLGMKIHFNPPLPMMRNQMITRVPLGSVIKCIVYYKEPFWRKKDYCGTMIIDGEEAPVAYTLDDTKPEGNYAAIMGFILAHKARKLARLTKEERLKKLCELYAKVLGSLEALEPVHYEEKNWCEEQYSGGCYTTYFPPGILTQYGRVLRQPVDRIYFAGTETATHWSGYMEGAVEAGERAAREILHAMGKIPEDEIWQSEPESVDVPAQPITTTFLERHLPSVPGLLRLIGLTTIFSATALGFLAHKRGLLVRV
Method in brief: (§1)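 It was preincubated with serial compound dilutions (0.5–10 µM or 1.7–100 µM) for 20 min at 4 °C in 10% DMSO. 1x SYPRO orange was then added and samples ramped 25–80 °C at 1 °C/s. Boltzmann Tm was taken from the ~50–70 °C region, and ΔTm = Tm(compound) − Tm(DMSO only).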

[2] = target: T1, Amine oxidase [flavin-containing] B; test: Inhibition of human recombinant soluble MAO-B expressed in Pichia pastoris incubated for 30 mins prior to substrate addition measured after 60 mins by MAO-Glo assay
[3] = target: T1, Amine oxidase [flavin-containing] B; test: Inhibition of human recombinant soluble MAO-B assessed as thermal shift after 20 mins by SYPRO orange staining-based fluorescence assay; method in brief: as §1
[4] = target: T1, Amine oxidase [flavin-containing] B; test: Inhibition of human recombinant microsomal MAO-B expressed in Pichia pastoris incubated for 30 mins prior to substrate addition measured after 60 mins by MAO-Glo assay
[5] = target: T2, Amine oxidase [flavin-containing] B (Rattus norvegicus, UniProt P19643); test: Reversible inhibition of MAO-B in rat whole brain homogenate assessed as recovered activity at 100 times IC50 incubated for 60 mins followed by 3 washes by Amplex Red assay; type: tissue-based; parameters: scale not given: the % may be the effect or the level left; details: 1 h
T2 sequence (P19643 whole entry): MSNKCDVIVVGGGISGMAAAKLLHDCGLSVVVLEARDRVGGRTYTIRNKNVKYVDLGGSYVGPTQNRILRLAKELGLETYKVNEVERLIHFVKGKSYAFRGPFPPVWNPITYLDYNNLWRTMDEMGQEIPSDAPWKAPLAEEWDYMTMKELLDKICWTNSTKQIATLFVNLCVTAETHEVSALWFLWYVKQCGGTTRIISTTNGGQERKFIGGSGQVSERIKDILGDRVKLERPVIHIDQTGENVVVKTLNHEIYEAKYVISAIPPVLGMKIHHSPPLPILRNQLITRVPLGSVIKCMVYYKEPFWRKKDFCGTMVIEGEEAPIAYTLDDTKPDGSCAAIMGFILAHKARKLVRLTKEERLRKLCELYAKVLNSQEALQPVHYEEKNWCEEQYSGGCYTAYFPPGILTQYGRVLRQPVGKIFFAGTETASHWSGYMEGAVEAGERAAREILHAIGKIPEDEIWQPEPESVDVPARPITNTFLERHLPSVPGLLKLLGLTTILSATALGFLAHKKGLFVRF

[6] = target: T2, Amine oxidase [flavin-containing] B; test: Reversible inhibition of MAO-B in rat whole brain homogenate assessed as recovered activity at 100 times IC50 incubated for 60 mins followed by 6 washes by Amplex Red assay; type: tissue-based; parameters: scale not given: the % may be the effect or the level left; details: 1 h
[7] = target: T1, Amine oxidase [flavin-containing] B; test: Inhibition of human recombinant soluble MAO-B assessed as change in melting temperature at 10 uM after 20 mins by SYPRO orange staining-based fluorescence assay
[8] = target: T3, Amine oxidase [flavin-containing] A (Rattus norvegicus, UniProt P21396); test: Inhibition of MAO-A in rat whole brain homogenate; type: tissue-based
T3 sequence (P21396 whole entry): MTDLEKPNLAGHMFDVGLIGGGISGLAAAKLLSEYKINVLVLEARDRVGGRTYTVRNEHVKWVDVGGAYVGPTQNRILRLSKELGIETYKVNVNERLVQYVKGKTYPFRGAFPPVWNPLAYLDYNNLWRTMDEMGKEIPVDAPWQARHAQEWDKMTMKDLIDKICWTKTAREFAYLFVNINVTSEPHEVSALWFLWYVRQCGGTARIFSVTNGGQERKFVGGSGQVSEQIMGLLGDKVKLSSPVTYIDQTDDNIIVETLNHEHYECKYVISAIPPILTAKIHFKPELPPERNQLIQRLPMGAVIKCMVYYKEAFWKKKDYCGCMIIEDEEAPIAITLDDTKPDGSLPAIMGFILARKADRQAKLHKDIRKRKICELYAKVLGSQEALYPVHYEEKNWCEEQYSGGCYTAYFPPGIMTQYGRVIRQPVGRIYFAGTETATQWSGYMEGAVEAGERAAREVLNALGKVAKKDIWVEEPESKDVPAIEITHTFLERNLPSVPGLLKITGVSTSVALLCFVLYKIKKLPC
Method in brief: (§2)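 Insoluble fraction of rat brain lysate was assayed with the non-selective MAO-Glo substrate. Dose–response curves were run against a matrix of fixed concentrations of an MAO-A-selective inhibitor (0.06–200 nM) and an MAO-B-selective inhibitor (0.05–50,000 nM), so that each isoform's contribution could be separated.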

[9] = target: T2, Amine oxidase [flavin-containing] B; test: Inhibition of MAO-B in rat whole brain homogenate; type: tissue-based; method in brief: as §2

For `Cn1c(=O)c2c(nc(/C=C/c3cccc(Cl)c3)n2C)n(C)c1=O`, the Activity [1] was “Not Active”.
Molecule `NCCNC(=O)c1ccc(Cl)cc1` has a pKi [2] of 7.49, a pEC50 [3] of 4.54 and a deltaTm [1] of 4.5 °C. The pKi [4] was 6.00.
For `N[C@@H]1C[C@H]1c1ccccc1.N[C@H]1C[C@@H]1c1ccccc1` (relative stereo) [TRANYLCYPROMINE], the Activity [1] was “Not Active”.
Work on `NCCNC(=O)c1ccc(Cl)cn1` [LAZABEMIDE] yielded an Activity [5] of 74%, an Activity [6] of 100% and a deltaTm [1] of 7 °C.
Molecule `C#CCN(C)Cc1ccccc1` [PARGYLINE] has a deltaTm [7] of 12.3 °C.
`CCc1ccc(CCOc2ccc(CC3SC(=O)NC3=O)cc2)nc1` (stereo unspecified) [PIOGLITAZONE] gave a deltaTm [1] of 2.5 °C.
`C#CCN[C@@H]1CCc2ccccc21` [RASAGILINE] gave a deltaTm [7] of 14.6 °C.
For `C[C@H](NCc1ccc(OCc2cccc(F)c2)cc1)C(N)=O` [SAFINAMIDE], the Activity [5] was 31% and the Activity [6] was 100%.
Molecule `C#CCN(C)[C@H](C)Cc1ccccc1` [SELEGILINE] has an INH [8] of 781 nM and an INH [9] of less than 200 nM.
